From PubChem
Rin1-Abl PPI inh: inhibitors of Rin1-Abl protein binding, primary screen, biochemical, TR-FRET; Tyrosine-protein kinase ABL1 (Homo sapiens) + Ras and Rab interactor 1 (Homo sapiens), …; inhibition, % at 7.35 µM; 0.4% of 360,000 active; in the data active means inhibition above about 5%, passing the limit was not always enough
ARFGAP1 inhibitor: inhibitors of rat ARFGAP1 GAP activity, primary screen, biochemical, fluorescence polarization, GDP tracer. inhibition, % at 16.5 µM. ADP-ribosylation factor GTPase-activating protein 1 (Rattus norvegicus), Q62848. 0.26% of 360,000 active. Arfgap1-stimulated ARF1 GTP hydrolysis, GDP FP detection;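 active means inhibition above a per-plate limit, mean inhibition of low control wells plus 3 SD, cut at about 25% in these data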;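 further: 0% = DMSO wells with enzyme and 100% = wells lacking Arfgap1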
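System: truncated rat Arfgap1 GAP domain / Medium: HEPES-based buffer, pH 7.5 / Also added: N-terminally truncated human ARF1-GTP substrate / Incubation: enzyme reaction 120 min at 25 °C after 20 min preincubation / Measured by: FP of antibody-bound GDP Alexa 633 tracer, ex 620/em 688 nm / Replicates: singlicate, each compound tested once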
GalR3 antagonist: GalR3 antagonists in HEK293 cells, primary screen, cell-based, fluorescence readout; HEK293 GalR3-CNG cAMP membrane potential fluorescence; galR3 body fused to GalR1 C-terminus; inhibition, % at 3 µM; 0.44% of 360,000 active; AID 651719, 2012;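 active means inhibition above the screen-wide average plus 3 SD, cut at about 13% in these data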;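 further: forskolin and galanin both at EC90 stimulate the cells; cAMP rise reported by CNG channel membrane potential dye signal; 0% = forskolin plus galanin with DMSO and 100% = forskolin alone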
ASAP1 inh: inhibitors of human ASAP1 ArfGAP activity, primary screen, biochemical, fluorescence polarization | Arf-GAP with SH3 domain, ANK repeat and PH domain-containing protein 1 (Homo sapiens), … | ASAP1-stimulated ARF1 GTP hydrolysis, GDP FP detection | inhibition, % at 16.5 µM | 0.19% of 360,000 active; in the data active means inhibition above about 25%;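 further: 0% = vehicle with enzyme and substrate and 100% = no enzyme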
Rin1-Abl confirm: Rin1-Abl binding inhibitor retest, confirmation, biochemical, TR-FRET; shares compounds with Rin1-Abl PPI inh; purified proteins; inhibition, % at 7.35 µM; 49% of 1,300 active
GFP quench: GFP fluorescence inhibitors and quenchers, artefact control for Rin1-Abl interaction inhibitor project, biochemical; inhibitors/quenchers counterscreen; inhibition, % at 6.75 µM; 8.5% of 1,300 active; AID 602125, 2011; shares compounds with Rin1-Abl PPI inh;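 further: ABL1-eGFP fusion protein alone without its partner RIN1-SBP; 0% = protein with vehicle and 100% = wells lacking protein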
GFP quench DR: GFP fluorescence inhibitors and quenchers, dose response, artefact control for Rin1-Abl interaction inhibitor project, biochemical; shares compounds with Rin1-Abl PPI inh; GFP fluorescence interference/quenching counterscreen; IC50, µM; 230 tested, under 10 active; call rule not given here;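 further: ABL1-eGFP fusion protein alone without its RIN1 binding partner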
The depositor's hits bear a star; x = not tested or not shown. Shown are actives, neighbours in structure and some others; about 1.2% of the full set was active somewhere. Unless noted, no stated cut-off is given here; in the data, active means inhibition above about 6.5%; inactive means the rest.

SMILES	Rin1-Abl PPI inh	ARFGAP1 inhibitor	GalR3 antagonist	ASAP1 inh	Rin1-Abl confirm	GFP quench	others
CCC1(c2ccccc2)NC(=O)N(CC(=O)Nc2ccc3c(c2)CCC3)C1=O (stereo not given)	-1	11	-8	-2	x	x
O=C(N[C@@H](Cc1cccnc1)C(=O)N1CCC[C@H]1C(=O)NCCc1ccccc1Cl)c1ccccc1	x	7	-4	-5	x	x
COc1ccc(C=O)cc1OS(=O)(=O)c1ccc(NC(C)=O)cc1	8.5*	4	-4	0	1	0
COCCCNC(=O)[C@@H](Cc1ccccc1)NC(=O)[C@H]1O[C@@H](n2ccc(=O)[nH]c2=O)[C@H](O)[C@@H]1O	x	-8	-7	9	x	x
O=C1C=CC2=C3c4cc(O)c(O)cc4CC3(O)COC2=C1O (stereo not given)	67*	11	-2	-1	73*	45*
O=C(O)Cn1cnc2c(OCc3ccccc3)ncnc21	-4	-9	-1	-6	x	x
CCOC(=O)Nc1nnc(Cc2ccc(Cl)c(Cl)c2)s1	9.3*	9	-1	11	-2	0
CCCCNC(=O)C[C@H]1C[C@@]2(C(=O)OC)C(=C[C@H](C(C)(C)C)O[C@@H]2C)N(Cc2ccccc2)C1=O	x	-5	-7	-4	x	x
CC(C)[C@@H](C)/C=C/[C@@H](C)[C@H]1CC[C@@H]2[C@]1(C)CCC1[C@]23C=C[C@]2(C[C@@H](O)CC[C@]12C)N(c1cnccn1)O3 (stereo not given in full)	x	20	-5	1	x	x
CC(=O)OC[C@H]1O[C@@H](n2ccc(=O)[nH]c2=S)C(OC(C)=O)C1OC(C)=O (stereo not given in full)	12*	-8	2	4	9.3*	0
Cc1ccc(C)c(NC(=O)CCc2c(C)nn(-c3ccc(N4CCCCC4)nn3)c2C)c1	12*	9	6	-1	0	0
COC(=O)[C@]12C[C@H](CC(=O)NCC34CC5CC(CC(C5)C3)C4)C(=O)N(Cc3ccc4c(c3)OCO4)C1=C[C@H](C(C)(C)C)O[C@@H]2C	x	-3	-6	9	x	x
O=c1oc2cc(O)c(Cl)cc2c2ccccc12	-483	18	1	2	x	x
CCOC(=O)CSc1ccc2nnc(-c3cccnc3)n2n1	7.5*	0	4	5	-3	-1
COCc1cc(N2CCNC[C@@H]2C)ccc1N1CCN(Cc2ccccc2)[C@H](C)C1	x	7	-8	-9	x	x
Cc1noc(C)c1NC(=O)Nc1ccc2c(c1)C(=O)N([C@H](C)CO)C[C@H](C)[C@@H](CN(C)S(=O)(=O)c1ccccc1)O2	9.2*	-4	1	7	0	1
Cc1ccc(-c2nnc(-n3ncc(C#N)c3N)c3ccccc23)cc1C	9.3*	0	-5	5	-1	-1
Cc1occc1C(=O)N1CCCC(N2CCN(c3ccccc3F)CC2)C1 (stereo not given)	11*	13	0	-6	-1	0
Cc1ccc(-n2nc3c(=O)n(CC(=O)NCc4ccccn4)nc(C)c3c2C)cc1	2	-3	-4	-1	x	x
CCc1nn(CC(=O)N2CCC(C(N)=O)CC2)c(=O)c2cc3occc3n12	12*	-7	-9	-10	-1	0
CC(=O)Nc1cccc(-c2ccnc3c2CC(C(=O)NCc2ccc(N4CCN(C)CC4)cc2)O3)c1 (stereo not given)	31*	10	-4	1	28*	-1	GFP quench DR=>68
C=CCCC[C@H]1OC(=O)[C@H](C)NC(=O)[C@H](C(C)C)NC(=O)[C@@H]2CCCN2C(=O)[C@H](Cc2ccccc2)OC(=O)[C@@H](C(C)C)N(C)C(=O)[C@H](C(C)C)NC(=O)C1(C)C	x	3	-3	7	x	x
O=C(COC(=O)c1cccnc1)Nc1ccc(F)cc1	5.7*	-8	-2	-10	-2	0
Cc1[nH]nc2c1C(c1cccs1)C(C#N)=C(N)O2 (stereo not given)	-1	3	3	7	x	x
COc1cc2nc(Nc3cccc(F)c3)nc(N)c2cc1OC	8.9*	4	-7	2	13*	1
SMILES	Rin1-Abl PPI inh	ARFGAP1 inhibitor	GalR3 antagonist	ASAP1 inh	Rin1-Abl confirm	GFP quench	others
CC(=O)Nc1cc(OC(C)=O)c2nonc2c1OC(C)=O	16*	-10	-11	-9	0	5
Cc1cn2c(=O)c3ncn(C4OC(CO)C(O)C4O)c3n(C)c2n1 (stereo not given)	x	6	0	4	x	x
CC[C@@]1(O)C(=O)OCc2c1cc1n(c2=O)Cc2cc3c(N)cccc3nc2-1	-1	2	-6	18	x	x
CC(C)OC(=O)CSc1nnc(Cc2ccccc2)n1C	8.9*	7	-2	-13	-2	0
Cc1cc(-c2nn(-c3ccccc3F)cc2CN2CCCC(O)C2)c(C)s1 (stereo not given)	5.7*	15	-2	8	1	0
CC(C)[C@H](NC(=O)[C@H](C)NC(=O)OC(C)(C)C)C(=O)N1CCC2CCN(Cc3ccccc3)CC21 (stereo not given in full)	x	16	-6	10	x	x
NC(=O)Cn1cc(/C=N\NS(=O)(=O)c2cccc([N+](=O)[O-])c2)c2ccccc21	2	2	-2	-8	x	x
COc1ccc(/C=N/NC(=O)CN(c2ccc(OC)cc2)S(=O)(=O)c2ccccc2)cc1	2	6	-3	-12	x	x
C=CCCC(=O)N1C[C@H]2CCN(C)[C@H]2C[C@H]1c1ccccc1Br	x	-9	-7	-11	x	x
CCOC(=O)CCCCC(=O)c1[nH]c(=O)[nH]c1CSCCO	78*	4	0	8	82*	0	GFP quench DR=>68
COc1ccc(CNC(=O)C2(C)Cc3c(-c4cccc(C(N)=O)c4)ccnc3O2)cc1OC (stereo not given)	11*	-2	-4	6	7.2*	0
OC[C@@H]1CN(Cc2ccc(Cl)cc2)C[C@H](n2cnc3c(NC4CC4)ncnc32)O1	17*	10	-6	-8	20*	-4	GFP quench DR=>68
